The source made the active and inactive calls. The calls are words filed in the database; no cut-off is given here.

Data set [1] is described as follows: Dark toxicity against human MCF7 cells assessed as decrease in cell viability by MTT assay. It counts as cell-based. Summed up: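 MCF-7 breast adenocarcinoma cells were incubated with compound without light. Viability was read by MTT colorimetric assay, and IC50 was derived from the concentration–response.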
Background: Formazan colour is commonly taken as a measure of viable cells.

Data set [2] concerns Acinetobacter baumannii. Description: Bactericidal activity against Acinetobacter baumannii ATCC BAA1797 at 1.25 ug/ml incubated under dark condition. It counts as ADME, organism-based.
For data set [3], the system named is Escherichia coli. Description: Bactericidal activity against Escherichia coli ATCC 25922 at 2 ug/ml incubated under dark condition. In kind it is ADME, organism-based.
Data set [4] relates to Pseudomonas aeruginosa. In words: Bactericidal activity against Pseudomonas aeruginosa ATCC BAA-2114 at 2 ug/ml incubated under dark condition. It counts as ADME, organism-based.
The test system of data set [5] is Klebsiella pneumoniae. Description: Bactericidal activity against carbapenem-resistant Klebsiella pneumoniae ATCC BAA-2146 at 2 ug/ml incubated under dark condition. In kind it is ADME, organism-based.
Data set [6] relates to Staphylococcus aureus. Description: Bactericidal activity against methicillin-resistant Staphylococcus aureus ATCC BAA-44 at 5 uM irradiated with white light for 2 mins and measured after overnight incubation by drip-streak plate method. In kind it is functional, organism-based. In outline:
(§1)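 MRSA ATCC BAA-44 cells incubated with a range of compound concentrations, then irradiated for 2 min with a white-light lamp or kept in the dark. Colonies were counted at the dilution giving 30–300 colonies. Each experiment had 3 replicates and was repeated in 3 independent experiments.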

The nature of data set [7]: Induction of singlet oxygen generation at 1285 nm at 10 uM. In kind it is functional.
The test system of data set [8] is Staphylococcus aureus. In words: Bactericidal activity against methicillin-resistant Staphylococcus aureus ATCC BAA-44 at 30 nM irradiated with white light for 2 mins and measured after overnight incubation by drip-streak plate method relative to control. In kind it is functional. In outline:
as §1

Data set [9] has as its system Streptococcus mutans. In words: Bactericidal activity against Streptococcus mutans Ward's 85W 2357 at 1 uM in presence of light. It counts as functional, organism-based.
Data set [10] concerns Streptococcus pyogenes. In words: Bactericidal activity against Streptococcus pyogenes ATCC 8133 at 1 uM in presence of light. It counts as functional, organism-based.
For data set [11], the system named is Streptococcus pyogenes. In words: Bactericidal activity against Streptococcus pyogenes ATCC 8133 at 1 uM incubated under dark condition. It counts as ADME, organism-based. Summed up:
(§2)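 Bacterial suspensions (about 10^8 CFU/mL) were incubated with the compound at a range of concentrations and kept in the dark, the unirradiated control for a 2 min white-light exposure. Samples were diluted 10-fold, drip-streaked on TSA and incubated overnight at 37 °C. Colonies were counted at the dilution giving 30–300 colonies.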

The subject of data set [12] is Pseudomonas aeruginosa. In words: Bactericidal activity against Pseudomonas aeruginosa ATCC BAA-2114 at 5 uM incubated under dark condition. In kind it is ADME, organism-based.
The test system of data set [13] is Enterococcus faecalis. Description: Bactericidal activity against Enterococcus faecalis ATCC 51299 at 1 uM in presence of light. In kind it is functional, organism-based.
For data set [14], the system named is Klebsiella pneumoniae. In words: Bactericidal activity against carbapenem-resistant Klebsiella pneumoniae ATCC BAA-2146 at 5 uM in presence of light and polymyxin E. In kind it is functional, organism-based.
For data set [15], the system named is Acinetobacter baumannii. Description: Bactericidal activity against Acinetobacter baumannii ATCC BAA1797 at 5 uM in presence of light. In kind it is functional, organism-based.
For data set [16], the system named is Acinetobacter baumannii. In words: Bactericidal activity against Acinetobacter baumannii ATCC BAA1797 at 5 uM incubated under dark condition. In kind it is ADME, organism-based.
The nature of data set [17]: Induction of singlet oxygen generation at 1210 nm. In kind it is functional.
The test system of data set [18] is Acinetobacter baumannii. In words: Bactericidal activity against Acinetobacter baumannii ATCC BAA1797 at 5 uM in presence of light and polymyxin E relative to control. It counts as functional.
The test system of data set [19] is Staphylococcus aureus. In words: Bactericidal activity against methicillin-resistant Staphylococcus aureus ATCC BAA-44 at 0.1 uM irradiated with white light for 2 mins and measured after overnight incubation by drip-streak plate method relative to control. In kind it is functional. Summed up: as §1
Data set [20] deals with Staphylococcus aureus. In words: Disruption of cell membrane in methicillin-resistant Staphylococcus aureus ATCC BAA-44 at 10 uM in presence of light by propidium iodide staining-based assay. In kind it is functional, organism-based. Summed up:
(§3)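 MRSA ATCC BAA-44 cells were treated with compound with or without light, then stained with propidium iodide. Red PI fluorescence marks membrane disruption; green fluorescence comes from the compound. Phenylarsine oxide was the positive control.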

The subject of data set [21] is Staphylococcus aureus. In words: Bactericidal activity against Staphylococcus aureus ATCC 29213 at 1 uM in presence of light. It counts as functional, organism-based.
In data set [22] the test system is Klebsiella pneumoniae. In words: Bactericidal activity against carbapenem-resistant Klebsiella pneumoniae ATCC BAA-2146 at 5 uM in presence of light. In kind it is functional, organism-based.
Data set [23] deals with Escherichia coli. In words: Bactericidal activity against Escherichia coli ATCC 25922 at 5 uM incubated under dark condition in presence of polymyxin E. It counts as ADME, organism-based.
Data set [24] has as its system Pseudomonas aeruginosa. In words: Bactericidal activity against Pseudomonas aeruginosa ATCC BAA-2114 at 5 uM in presence of light. In kind it is functional, organism-based.
Data set [25] deals with Pseudomonas aeruginosa. In words: Bactericidal activity against Pseudomonas aeruginosa ATCC BAA-2114 at 5 uM in presence of light and polymyxin E. It counts as functional, organism-based.
Data set [26] concerns Escherichia coli. In words: Bactericidal activity against Escherichia coli ATCC 25922 at 5 uM incubated under dark condition. It counts as ADME, organism-based.
For data set [27], the system named is Klebsiella pneumoniae. Description: Bactericidal activity against carbapenem-resistant Klebsiella pneumoniae ATCC BAA-2146 at 5 uM incubated under dark condition in presence of polymyxin E. It counts as ADME, organism-based.
For data set [28], the system named is Klebsiella pneumoniae. In words: Bactericidal activity against carbapenem-resistant Klebsiella pneumoniae ATCC BAA-2146 at 2 ug/ml in presence of light. In kind it is functional, organism-based.
In data set [29] the test system is Staphylococcus aureus. In words: Bactericidal activity against methicillin-resistant Staphylococcus aureus ATCC BAA-44 at 1 uM irradiated with white light through mask for 2 mins and measured after overnight incubation. It counts as functional, organism-based. In outline:
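MRSA ATCC BAA-44 cells were pre-treated with compound at 1 μM and spread over an agar plate. The plate was irradiated with white light through a mask for 2 min, incubated overnight at 37 °C and photographed to show where colonies grew.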

In data set [30] the test system is Pseudomonas aeruginosa. In words: Bactericidal activity against Pseudomonas aeruginosa ATCC BAA-2114 at 2 ug/ml in presence of light. In kind it is functional, organism-based.
Data set [31] has as its system Staphylococcus aureus. In words: Bactericidal activity against Staphylococcus aureus ATCC 29213 at 1 uM incubated under dark condition. In kind it is ADME, organism-based.
Data set [32] concerns Staphylococcus aureus. In words: Disruption of cell membrane in methicillin-resistant Staphylococcus aureus ATCC BAA-44 in presence of light by scanning electron microscopic method. It counts as functional, organism-based.
Data set [33] deals with Streptococcus mutans. In words: Bactericidal activity against Streptococcus mutans Ward's 85W 2357 at 1 uM incubated under dark condition. It counts as ADME, organism-based. Summed up:
as §2

The subject of data set [34] is Klebsiella pneumoniae. In words: Bactericidal activity against carbapenem-resistant Klebsiella pneumoniae ATCC BAA-2146 at 5 uM incubated under dark condition. In kind it is ADME, organism-based.
Data set [35] concerns Enterococcus faecalis. In words: Bactericidal activity against Enterococcus faecalis ATCC 51299 at 1 uM incubated under dark condition. In kind it is ADME, organism-based. In outline: as §2
Data set [36] concerns Staphylococcus aureus. Description: Bactericidal activity against methicillin-resistant Staphylococcus aureus ATCC BAA-44 irradiated with white light for 2 mins and measured after overnight incubation by drip-streak plate method. In kind it is functional, organism-based. In outline:
as §1

Data set [37] concerns Staphylococcus aureus. Description: Disruption of cell membrane in methicillin-resistant Staphylococcus aureus ATCC BAA-44 incubated under dark condition by scanning electron microscopic method. It counts as organism-based.
The test system of data set [38] is Escherichia coli. In words: Bactericidal activity against Escherichia coli ATCC 25922 at 5 uM in presence of light. In kind it is functional, organism-based.
Data set [39] deals with Acinetobacter baumannii. In words: Bactericidal activity against Acinetobacter baumannii ATCC BAA1797 at 1.25 ug/ml in presence of light. In kind it is functional, organism-based.
Data set [40] has as its system Escherichia coli. In words: Bactericidal activity against Escherichia coli ATCC 25922 at 5 uM in presence of light and polymyxin E relative to control. In kind it is functional.
Data set [41] has as its system Staphylococcus aureus. In words: Bactericidal activity against methicillin-resistant Staphylococcus aureus ATCC BAA1717 at 1 uM in presence of light. In kind it is functional, organism-based.
For data set [42], the system named is Staphylococcus aureus. Description: Bactericidal activity against methicillin-resistant Staphylococcus aureus ATCC BAA-44 incubated under dark condition and measured after overnight incubation by drip-streak plate method. The following applies: in vitro. In kind it is ADME, organism-based. In outline: as §1
Data set [43] has as its system Escherichia coli. In words: Bactericidal activity against Escherichia coli ATCC 25922 at 2 ug/ml in presence of light. In kind it is functional, organism-based.
Data set [44] relates to Staphylococcus aureus. Description: Disruption of cell membrane in methicillin-resistant Staphylococcus aureus ATCC BAA-44 at 10 uM incubated under dark condition by propidium iodide staining-based assay. It counts as organism-based. In outline: as §3

On to `CN(C)[C@@H]1C(O)=C(C(N)=O)C(=O)[C@@]2(O)C(O)=C3C(=O)c4c(O)cccc4[C@@](C)(O)[C@H]3C[C@@H]12` [TETRACYCLINE], for which the IC50 in data set [1] was 41.6 µM.
In the case of COLISTIN, the Activity result with Acinetobacter baumannii [2], in the data set on Escherichia coli [3], in the data set on Pseudomonas aeruginosa [4] and in the data set on Klebsiella pneumoniae [5] was “Non-Toxic” throughout.
`Fc1ccc(/C=C/c2[nH]c3ccccc3c2/C=C/c2ccc(F)cc2)cc1`: in the data set on Staphylococcus aureus [6], the outcome was inactive.
For the compound `O=C1OC2(c3cc(I)c(O)c(I)c3Oc3c2cc(I)c(O)c3I)c2c(Cl)c(Cl)c(Cl)c(Cl)c21`, the result in data set [7] was Active.
Consider `C(=C\c1[nH]c2ccccc2c1/C=C/c1ccccc1)/c1ccccc1`, for which the “fold change (FC)” value in the data set on Staphylococcus aureus [8] turned out to be 5.
`Clc1cccc(/C=C/c2[nH]c3ccccc3c2/C=C/c2cccc(Cl)c2)c1`: in the data set on Staphylococcus aureus [6], the result was inactive.
The same measure, in the same setting: for `Clc1ccccc1/C=C/c1[nH]c2ccccc2c1/C=C/c1ccccc1Cl` the value was “Active”; for `COc1ccc(/C=C/c2[nH]c3ccccc3c2/C=C/c2ccc(OC)cc2)cc1`, “inactive”.
`Clc1ccc(/C=C/c2[nH]c3ccccc3c2/C=C/c2ccc(Cl)cc2)cc1`: the outcome in the data set on Streptococcus mutans [9], in the data set on Streptococcus pyogenes [10], with Enterococcus faecalis [13], in the data set on Klebsiella pneumoniae [14], in the data set on Staphylococcus aureus [20] and with Staphylococcus aureus [21] was Active. Besides, the result in the data set with Pseudomonas aeruginosa [25], in the data set with Staphylococcus aureus [29], in the data set on Staphylococcus aureus [32] and in the data set with Staphylococcus aureus [41] was Active. Further, the Activity result in the data set on Streptococcus pyogenes [11] is “Non-Toxic”; in the data set with Pseudomonas aeruginosa [12], “Non-Toxic”; in the data set with Acinetobacter baumannii [16] it was “Non-Toxic”; in data set [17] it was “Dose-dependent effect”; in the data set on Acinetobacter baumannii [18], 7 deltalog10CFU/ml; with Staphylococcus aureus [19], 5 deltalog10CFU/ml. The Activity result with Escherichia coli [23] is “Toxic”; in the data set with Escherichia coli [26], “Non-Toxic”; in the data set with Klebsiella pneumoniae [27], “Toxic”; in the data set with Staphylococcus aureus [31], “Non-Toxic”; in the data set with Streptococcus mutans [33] it was “Non-Toxic”; in the data set with Klebsiella pneumoniae [34], “Non-Toxic”. Besides, the Activity result in the data set on Enterococcus faecalis [35] was “Non-Toxic”; in the data set on Staphylococcus aureus [36] it was “Dose-dependent effect”; with Staphylococcus aureus [37] it was “Non-Toxic”; in the data set with Escherichia coli [40], 7 deltalog10CFU/ml; in the data set on Staphylococcus aureus [42] it was “Dose-dependent effect”; with Staphylococcus aureus [44], “Non-Toxic”. The result in the data set with Acinetobacter baumannii [15], in the data set with Klebsiella pneumoniae [22], with Pseudomonas aeruginosa [24], in the data set on Klebsiella pneumoniae [28], in the data set on Pseudomonas aeruginosa [30] and with Escherichia coli [38] was inactive. The result in the data set on Acinetobacter baumannii [39] and with Escherichia coli [43] was inactive. Also, the half-maximal inhibitory concentration (IC50) in data set [1] turned out to be 47 µM.
Regarding `CCn1cc(C(=O)O)c(=O)c2cc(F)c(N3CCNCC3)cc21` [NORFLOXACIN], the IC50 in data set [1] was 13.8 µM.

The term IC50 denotes the midpoint of a concentration-inhibition curve.

(Values after ChEMBL document CHEMBL4229395, “Photoactivated 2,3-distyrylindoles kill multi-drug resistant bacteria” (Bioorg Med Chem Lett, 2018).)
